Results published in ChEMBL document CHEMBL1145772, “Antiinflammatory, gastrosparing, and antiplatelet properties of new NO-donor esters of aspirin” (J Med Chem, 2003).

Tests used:
Homo sapiens [1] = species: Homo sapiens; assay: Inhibition of collagen-induced human platelet rich plasma aggregation at 50 uM concentration; format: functional
Summary of the method: (§1)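 Human platelet-rich plasma is prepared from citrated venous blood of drug-free healthy volunteers (at least 2 weeks) by spinning at 200g for 20 min. Compound is added 10 min before the agonist, either ADP or collagen at […]. Light-transmission aggregation is recorded under stirring at 1000 rpm, 37 °C, for 5 min. Inhibition is expressed relative to vehicle (<0.5% DMSO) controls. The top concentration is 50 µM. pIC50 is fitted by nonlinear regression when inhibition exceeds 50%.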

Homo sapiens [2] = species: Homo sapiens; assay: Inhibition of ADP-induced human platelet rich plasma aggregation at 50 uM concentration; format: functional; summary of the method: as §1
[3] = Percent unaltered compound in human serum after 1 hr of incubation; format: ADME; details: read-out: Unaltered compound
Summary of the method: (§2)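 Compound is incubated in human serum at 37 °C for 1 min or 1 h. Samples are then deproteinized with acetonitrile containing 0.1% TFA and centrifuged at 9600g for 10 min. The remaining intact compound is quantified by reversed-phase HPLC on an RP-18 column at 40 °C, using a 25–80% acetonitrile/0.1% TFA gradient, with UV detection at 224 nm.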

[4] = Percent unaltered compound in human serum after 1 min of incubation; format: ADME; details: read-out: Unaltered compound; summary of the method: as §2
[5] = NO release in the presence of 1:5 molar excess of L-cysteine, value expressed as % mol/mol of NO2-
Summary of the method: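 Compound is dissolved in pH 7.4 buffered water/methanol and incubated for 1 h at 37 °C with a 1:5 molar excess of L-cysteine (5 × 10^-4 M). Griess reagent is added, and absorbance at 540 nm is read after 10 min at room temperature. Nitrite is reported as % mol/mol, mean ± SEM.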

Homo sapiens [6] = species: Homo sapiens; assay: Inhibition of collagen-induced human platelet rich plasma aggregation at 50 uM concentration in presence of 40 uM HbO2; format: functional
Summary of the method: (§3)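 Aggregation of human PRP is triggered by ADP or by collagen at […], and read by light transmission (stirring, 37 °C, 5 min). Compound is given 10 min before the agonist. The NO scavenger oxyhaemoglobin or the sGC inhibitor ODQ (100 µM) is included to probe NO/sGC involvement. The value is % inhibition versus vehicle control at the top tested concentration of 50 µM.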

Homo sapiens [7] = species: Homo sapiens; assay: Inhibition of ADP-induced human platelet rich plasma aggregation at 50 uM concentration in presence of 100 uM ODQ; format: functional; summary of the method: as §3
Homo sapiens [8] = species: Homo sapiens; assay: Inhibition of collagen-induced human platelet rich plasma aggregation at 50 uM concentration in presence of 100 uM ODQ; format: functional; summary of the method: as §3
Homo sapiens [9] = species: Homo sapiens; assay: Inhibition of ADP-induced human platelet rich plasma aggregation at 50 uM concentration in presence of 40 uM HbO2; format: functional; summary of the method: as §3
Homo sapiens [10] = species: Homo sapiens; assay: Inhibition of collagen-induced human platelet rich plasma aggregation; format: functional; summary of the method: as §1

Row | SMILES | inhibition at 50 µM (Homo sapiens [1]) | inhibition at 50 µM (Homo sapiens [2]) | remaining at 1 h [3] | remaining at 1 min [4] | NO release [5] | Inhibition (Homo sapiens [6]) | Inhibition (Homo sapiens [7]) | Inhibition (Homo sapiens [8]) | Inhibition (Homo sapiens [9]) | Inhibition (Homo sapiens [10])
1 | CC(=O)Oc1ccccc1C(=O)OCCCOc1nonc1-c1ccccc1 | 0.7% | 16.9% | 3.9% | 39.3% |  |  |  |  |  | 
2 | CC(=O)Oc1ccccc1C(=O)OCc1nonc1C | 1.5% | 23.2% | 0% | 0% |  |  |  |  |  | 
3 | CC(=O)Oc1ccccc1C(=O)OCc1nonc1C#N | 27.9% | 14.8% | 0% | 0% |  |  |  |  |  | 
4 | CC(=O)Oc1ccccc1C(=O)OCCCOc1no[n+]([O-])c1-c1ccccc1 |  |  | 3.8% | 38.8% | 0.35 |  |  |  |  | 
5 | CC(=O)Oc1ccccc1C(=O)OCc1no[n+]([O-])c1C(N)=O |  |  | 0% | 0% | 3.8 | 14.4% | 22.6% | 18.5% | 28.6% | 
6 | CC(=O)Oc1ccccc1C(=O)OCCCOc1no[n+]([O-])c1S(=O)(=O)c1ccccc1 |  |  | 9.3% | 43.7% | 37.1 |  |  |  |  | 
7 | CC(=O)Oc1ccccc1C(=O)OCc1nonc1C(N)=O | 16.7% | 7.6% | 0% | 0% |  |  |  |  |  | 
8 | CC(=O)Oc1ccccc1C(=O)OCc1no[n+]([O-])c1C#N |  |  | 0% | 0% | 32.3 |  |  |  |  | 
9 | CCCOC(=O)c1ccccc1OC(C)=O | 14.4% | 18.1% | 0% | 0% |  |  |  |  |  | 
10 | CC(=O)Oc1ccccc1C(=O)OCc1no[n+]([O-])c1C |  | 17.8% | 0% | 2.5% | 0 |  |  |  |  | 18.6%
11 | CC(=O)Oc1ccccc1C(=O)OCCCOc1nonc1S(=O)(=O)c1ccccc1 | 14.8% | 3.3% | 8.1% | 47.6% |  |  |  |  |  | 
12 | CC(=O)Oc1ccccc1C(=O)OCCCO[N+](=O)[O-] | 12.3% | 18.3% | 0% | 0% | 0.18 |  |  |  |  | 
